Rows were chosen to be rich in hits. Some 3.7% of all compounds tested hit in one or more screens of this group.
ROMK primary = human ROMK K+ channel modulation, primary screen | P48048 | Tet-inducible ROMK, thallium flux fluorescence; actives lie on both sides | B-score at 10 µM | AID 1918 | hit rate 2% among 130,000;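 active = signal ratio slope over the read window, or its plate-corrected B-score, at least 3 SD from the plate mean, either direction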;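 note: B-score of the F/F0 ratio slope over 7 to 12 s after thallium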
Cl transport mod = modulates chloride dependent transport by human KCC2; hit rate 2.2% among 190,000; Q9H2X9; KCC2 cells, thallium flux FluoZin-2 fluorescence; B-score of Tl+ flux slope (higher = more flux/activation; lower = inhibition) at 10 µM;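 active = thallium flux slope and its plate-corrected score both differing from the plate sample mean at a set confidence after two filtering rounds, in either direction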;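 note: slope of fluorescence scaled to starting intensity during 10 to 20 s after thallium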
Target sequence (Q9H2X9 whole entry, looked up): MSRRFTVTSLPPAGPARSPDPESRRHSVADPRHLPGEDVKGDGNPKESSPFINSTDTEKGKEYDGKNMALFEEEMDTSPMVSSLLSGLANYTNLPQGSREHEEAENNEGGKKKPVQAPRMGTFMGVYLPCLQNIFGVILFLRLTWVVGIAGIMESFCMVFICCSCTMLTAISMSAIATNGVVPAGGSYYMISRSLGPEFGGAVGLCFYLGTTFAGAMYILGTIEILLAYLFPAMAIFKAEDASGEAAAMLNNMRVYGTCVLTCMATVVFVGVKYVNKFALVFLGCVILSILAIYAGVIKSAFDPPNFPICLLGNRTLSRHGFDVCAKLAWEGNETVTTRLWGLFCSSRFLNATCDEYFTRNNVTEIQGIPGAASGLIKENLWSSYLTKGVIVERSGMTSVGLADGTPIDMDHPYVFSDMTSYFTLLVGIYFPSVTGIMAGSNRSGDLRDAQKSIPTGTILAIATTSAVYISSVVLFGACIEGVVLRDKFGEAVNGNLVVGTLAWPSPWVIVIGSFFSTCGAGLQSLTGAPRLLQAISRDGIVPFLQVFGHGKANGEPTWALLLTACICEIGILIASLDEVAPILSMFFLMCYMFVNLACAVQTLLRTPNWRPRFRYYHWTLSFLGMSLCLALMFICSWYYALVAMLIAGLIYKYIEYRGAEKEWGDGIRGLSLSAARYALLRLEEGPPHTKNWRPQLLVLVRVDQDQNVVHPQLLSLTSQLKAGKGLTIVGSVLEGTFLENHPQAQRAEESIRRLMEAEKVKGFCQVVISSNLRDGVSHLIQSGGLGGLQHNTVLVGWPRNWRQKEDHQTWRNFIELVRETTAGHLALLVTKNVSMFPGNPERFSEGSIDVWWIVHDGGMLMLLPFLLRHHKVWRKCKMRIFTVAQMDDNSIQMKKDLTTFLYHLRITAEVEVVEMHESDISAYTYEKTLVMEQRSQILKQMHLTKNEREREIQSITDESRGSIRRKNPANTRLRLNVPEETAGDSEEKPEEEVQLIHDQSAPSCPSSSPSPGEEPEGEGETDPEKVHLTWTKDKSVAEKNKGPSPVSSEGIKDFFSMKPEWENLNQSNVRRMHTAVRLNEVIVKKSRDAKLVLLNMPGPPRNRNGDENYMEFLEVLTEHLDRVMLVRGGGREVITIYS
MT stabilizer = stabilizes microtubules in HeLa cells. HeLa tubulin immunostaining HCS, 24 h; share of cells brighter than vehicle mean+2SD. hit rate 0.83% among 200,000. % tubulin-high responders, % at 10 µM;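 active = plate Z-score above 3 for both tubulin-high and condensed-nucleus cell shares, with cell loss under 80%, at 10 µM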;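 note: anti alpha tubulin signal scored within the nucleus-defined area of each cell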
Redox H2O2 prof = compounds producing H2O2 with reducing agent – biochemical, NIH compound library profiling, artefact control for MLSCN library redox annotation, primary screen; DTT-dependent redox cycling H2O2, phenol red/HRP absorbance; 100% = 100 µM peroxide control, 0% = buffer; hit rate 0.03% among 200,000; activation, % at 10 µM;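 active = activation of at least 50% relative to the plate's high and low controls in the primary single-dose screen; inactive = activation below 50%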;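 note: compound incubated with DTT at 0.8 mM final as the reducing agent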
bCat nuc transl = beta-catenin nuclear translocation modulation | AID 1665 | HeLa beta-catenin nuclear translocation, immunofluorescence imaging | hit rate 0.3% among 190,000 | nuclear translocation activity, % at 5 µM;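 active = nuclear translocation activity above 50% at 5 µM, with a well cell count of 50 or more; inconclusive = wells under 50 cells across six images, flagged as toxic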;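 note: per-cell ratio of nuclear to cytoplasmic median beta-catenin stain intensity; plate controls were DMSO negative control for no effect and GSK-3 inhibitor IX positive control for full effect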
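System: Human HeLa cells, endogenous beta-catenin | Compound dosing: 5 µM primary, 0.02–20 µM confirmation | Timing: 24 h compound exposure at 37°C, 5% CO2 | Measured by: Fluorescence imaging of beta-catenin antibody stain plus DAPI | Read-out basis: % activation of per-cell nuclear versus cytoplasmic median beta-catenin signal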
KCC2 sec1 = KCC2 (human) modulation, secondary assay. shares compounds with Cl transport mod. HEK293-KCC2, thallium flux, FluoZin2 fluorescence; hits give high values. normalised thallium flux (F/F0 slope) at 10 µM. hit rate 15% among 3,700;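 active = thallium flux slope above the same plate's solvent-only control mean plus 3 SD; inconclusive = the two replicate wells disagree; inactive = no significant difference from solvent-only control wells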
KCC2 bumet counter = thallium flux persisting under bumetanide in KCC2 cells, counter-screen secondary assay; shares compounds with Cl transport mod; HEK293-KCC2 + bumetanide/ouabain, thallium flux FluoZin2; hits give high values; normalized thallium flux at 10 µM; hit rate 49% among 3,700; AID 1714;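 active = thallium entry rate above the same plate's blocked-transporter control wells by more than 3 SD; inconclusive = the two repeat wells disagree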;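 note: raw slope of fluorescence over initial fluorescence between 10 and 20 s after thallium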
KCC2 secondary2 = confirmation of human KCC2 transport modulators; shares compounds with Cl transport mod; HEK293-KCC2, thallium flux FluoZin2 fluorescence; actives lie on both sides; F/F0 rise rate, 10–20 s post-thallium; normalized thallium flux at 10 µM; hit rate 23% among 3,700; AID 1715;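 active = thallium flux slope more than 3 SD above or below the plate's solvent-only control mean, mostly below; inconclusive = the two repeat wells disagreed; inactive = no significant shift from solvent-only controls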;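 note: raw slope with 0.1% DMSO as baseline and bumetanide as block control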
HEK counter1 = parental HEK flux effect, counter-screen | thallium flux rate (normalised fluorescence) at 10 µM | AID 1716 | HEK293 parental cells, thallium flux FluoZin2, ouabain; baseline-ratio fluorescence slope, 10–20 s after thallium | hit rate 46% among 3,700 | shares compounds with Cl transport mod;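 active = thallium flux rate significantly above the same plate's solvent-only control wells, beyond their mean plus 3 SD; inconclusive = the two replicate wells gave conflicting results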
KCC2 retest ouab = confirmation of human KCC2 modulators with ouabain. shares compounds with Cl transport mod. HEK293-KCC2, thallium flux FluoZin2 fluorescence; bidirectional: low = inhibitor, high = activator. raw Tl+ flux slope (below DMSO = inhibition, above = activation) at 10 µM. hit rate 48% among 3,700;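 active = thallium flux slope beyond 3 SD from same-plate DMSO control mean in most replicates, usually higher, sometimes lower; inconclusive = repeat tests gave conflicting results; inactive = no significant difference from controls in most replicates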;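 note: slope of initial-normalized fluorescence between seconds 10 and 20 after thallium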
HEK counter2 = acts in parental HEK cells, second KCC2 counter-screen; shares compounds with Cl transport mod; HEK293 parental, thallium flux FluoZin-2 fluorescence slope; thallium flux slope at 10 µM; hit rate 33% among 3,700; AID 1718;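 active = thallium flux slope above the same plate's solvent-control mean plus 3 SD in both duplicate wells; inconclusive = duplicate wells that disagreed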;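 note: run without ouabain in cells lacking the KCC2 cotransporter; slope of fluorescence scaled to its starting value between 10 and 20 s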
* marks the source's active call; other numbers are inactive results; ? = inconclusive; nt = no result shown.

SMILES	ROMK primary	Cl transport mod	MT stabilizer	Redox H2O2 prof	bCat nuc transl	KCC2 sec1	KCC2 bumet counter	KCC2 secondary2	HEK counter1	KCC2 retest ouab	HEK counter2
c1ccc(C(c2ccccc2)c2noc(CN3CCC(c4ccncc4)CC3)n2)cc1	-0.035	-0.25	3	1	-3	nt	nt	nt	nt	nt	nt
Cc1nn(-c2ccccc2)c2sc(-c3n[nH]c(=S)o3)cc12	1.2	6.3*	2	1	0	0.014*	0.028*	0.032	0.014*	?	0.013*
CCOC(=O)/C(C#N)=C/C=C1\C=Cc2ccccc2N1CC	-1.1	-2.3	2	0	0	nt	nt	nt	nt	nt	nt
COc1cccc(/C=N/NC(=O)c2c(C)nc3ccc(Br)cn23)c1O	nt	-3.4*	3	-1	0	0.0069	0.0043	0.028	0.0056	0.016*	0.0088
O=C(NC1CCN(C(=O)C2CCCCC2)CC1)c1ccccc1	nt	nt	nt	nt	-3	nt	nt	nt	nt	nt	nt
O=C(Nc1nc(-c2ccncc2)cs1)c1ccco1	-0.23	nt	4	1	-2	0.0075	0.0042	0.031	0.0074	0.02	0.0093
Oc1c(N=NC(=S)Nc2ccccc2F)c2ccccc2n1Cc1ccccc1F	-0.12	11*	4	-2	1	0.0055	0.034*	0.034	0.012*	0.025*	?
Cc1c(/C=N/NC(=O)c2ccccc2O)c2ccccn2c1C(=O)c1ccc(F)cc1	-0.63	-3.8*	1	0	2	0.018	?	0.03	0.0073	0.014	0.01
CSc1sc(-c2n[nH]c(=S)n2C)c2c1C=CCC2	-0.59	4.3*	nt	nt	2	0.0085	0.015*	0.03	0.0093*	?	?
CCN(CC)C(=O)Oc1ccc(Br)cc1C(=O)Nc1ccc(F)cc1F	nt	nt	nt	nt	-2	nt	nt	nt	nt	nt	nt
Nn1c(COc2ccc(Cl)cc2)nc2ccccc2c1=O	-0.36	0.01	4	0	nt	nt	nt	nt	nt	nt	nt
CC1(C(=O)OCC(=O)c2c[nH]c3ccccc23)CC1(Cl)Cl (stereo not drawn)	-0.92	-2.5*	2	0	-2	0.0053	0.0053	0.028	0.0078	0.016*	0.011
CCOc1ccc(NC(=S)NC(=O)c2c(Br)cnn2C)c([N+](=O)[O-])c1	0.81	2	4	-1	nt	nt	nt	nt	nt	nt	nt
CCOc1ccc(NC(=O)c2cc3c(=O)n(C)c4ccccc4c3n2C)cc1	nt	-2	4	-1	nt	0.0077	0.0067	0.033	0.0074	?	0.011
Cc1ccc(C(=O)CSc2ncnc3sc4c(c23)CCCC4)cc1	nt	5.3*	0	-2	-1	0.014*	0.033*	0.032	0.026*	0.03*	?
O=C(CN1CCN(c2ccccc2F)CC1)c1c[nH]c2ccc(F)cc12	-0.24	-4*	2	0	0	0.0073	0.011*	0.031	?	0.018*	0.01
Cc1ccsc1/C=N/NC(=O)c1ccncc1	0.92	0.67	2	0	-1	nt	nt	nt	nt	nt	nt
Cn1c(SCC(=O)Nc2nc3c(s2)CCCC3)nnc1-c1ccccc1	nt	-4.8*	2	3	-8	0.0074	0.0054	0.023*	0.0082	0.018*	0.012
CCCCc1ccc(-n2c(Cc3cccs3)n[nH]c2=S)cc1	-0.64	58*	6	-2	-2	0.006	0.097*	0.063*	0.08*	0.053*	0.067*
CCOc1ccc(NC(=S)NNC(=O)c2cc(Br)ccc2Cl)cc1	-0.032	8.5*	6	-2	0	0.0096	0.041*	0.034	?	0.034*	0.013
CCOC(=O)NNC(=O)NCCCCCCNC(=O)NNC(=O)OCC	0.11	0.15	nt	nt	-1	nt	nt	nt	nt	nt	nt
C=CCCCCCCCCC(=O)NNC1CC(=O)N(c2ccccc2)C1=O (stereo not drawn)	nt	nt	nt	nt	0	nt	nt	nt	nt	nt	nt
N#Cc1nc(Cc2ccccc2)oc1NCc1ccccc1Cl	nt	-2.9*	3	-1	-1	0.0075	0.0058	0.03	0.0057*	0.016*	0.0099
Cc1cc(C)c2cc(C#N)c(N3CCCC3)nc2c1	0.12	8.7*	2	2	-1	0.011	0.0059	0.036	0.007	0.026	0.01
Cc1ccc(-n2cc(CNC(C)Cn3cncn3)c(-c3ccc(F)cc3)n2)cc1 (stereo not drawn)	-1.6	-0.46	10	-2	0	nt	nt	nt	nt	nt	nt
SMILES	ROMK primary	Cl transport mod	MT stabilizer	Redox H2O2 prof	bCat nuc transl	KCC2 sec1	KCC2 bumet counter	KCC2 secondary2	HEK counter1	KCC2 retest ouab	HEK counter2
O=c1ccnc(Nc2ccc3c(c2)OCCO3)[nH]1	-0.18	2.2	3	-2	0	nt	nt	nt	nt	nt	nt
Cc1cccc(NC(=O)Nc2cccc(C)n2)n1	-0.22	-0.85	8	0	-4	nt	nt	nt	nt	nt	nt
Cc1ccc(S(=O)(=O)Nc2cccc3cccnc23)cc1	0.032	13*	2	0	nt	?	0.066*	0.032	0.02*	0.035*	?
CSc1ccccc1NC(=O)CN1CC(C)OC(C)C1 (stereo not drawn)	-0.3	0.35	1	-1	-2	nt	nt	nt	nt	nt	nt
N#C/C(=C\c1ccco1)C(=O)Nc1cccc2ncccc12	1	0.59	7	1	1	nt	nt	nt	nt	nt	nt
COc1ccc2nc(NC(=S)NC(=O)c3ccco3)sc2c1	-0.3	80*	6	-1	1	0.03*	0.14*	0.03*	0.075*	0.097*	0.039*
CC(=C\c1ccccc1)/C=C1/SC(=S)N(CCC(=O)Nc2ccccn2)C1=O	-0.73	-1.2	3	1	0	nt	nt	nt	nt	nt	nt
O=C(NCc1ccco1)c1ccc2ccccc2n1	-1.3	nt	4	-1	0	nt	nt	nt	nt	nt	nt
CCOC(=O)CC(NC(=O)c1ccc(C)cc1)c1ccc(OC)cc1 (stereo not drawn)	-0.41	-0.29	3	0	-1	nt	nt	nt	nt	nt	nt
Fc1ccccc1COc1ccc2ccccc2c1CNc1nn[nH]n1	-0.28	-5.9*	18*	0	-4	0.0059	0.0043	0.02*	?	0.0087*	?
Cc1cc(C)cc(C(=O)NCC(=O)OC(C)C(=O)N(C)c2ccccc2)c1 (stereo not drawn)	-0.51	0.13	4	-2	-1	nt	nt	nt	nt	nt	nt

Screening data: PubChem, several laboratories
